The species named for assay [1] is Cavia porcellus. Nature of the assay: The opioid activity by guinea pig ileum assay. It is filed as functional. In a few lines:
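Guinea pig ileum twitch assay with cumulative peptide additions to the bath. IC50 values are means from three to six replicates using tissues from different animals.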

Assay [2] is filed under the species Cavia porcellus. As to the kind of experiment: Opioid antagonist activity in guinea pig ileum assay. It is filed as functional. The note with it: read-out: pA2 (converted). The method in brief: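 Guinea pig ileum antagonism: tissue incubated 10 min with peptide (10 μM where stated), then given […]. Shift measured relative to the agonist IC50 obtained without test peptide.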

The target in assay [3] is Delta-type opioid receptor (Rattus norvegicus, UniProt P33533). As to the kind of experiment: Affinity against Opioid receptor delta 1 was determined by measuring the inhibition of [3H]DPDPE binding to rat forebrain membranes. It is filed as cell membranes, Membrane. The method in brief:
(§1)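 Rat forebrain membranes in 50 mM Tris pH 7.7, incubated 5 h at 4 °C. Final 10 μM bestatin, 30 μM captopril and 50 μM L-leucyl-L-leucine. Nonspecific binding defined with 10 μM levorphanol ([3H]DAMGO) or 10 μM unlabeled DPDPE ([3H]DPDPE). Competition curves fitted by nonlinear regression. Ratios use the lowest Ki as denominator.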

The target in assay [4] is T1, Kappa-type opioid receptor (Cavia porcellus, UniProt P41144). As to the kind of experiment: Binding affinity towards Opioid receptor kappa 1 using [3H]diprenorphine as radioligand in guinea pig cerebellar membrane in absence of 120 mM NaCl + 50 uM Gpp(NH)p. Type of assay: cell membranes, Cerebellum. The method in brief:
(§2)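 Guinea pig cerebellar membranes prepared in 50 mM Tris pH 7.4. [3H]diprenorphine at 0.3 nM final, 60 min at 25 °C, with 10 μM bestatin, 1 mM Leu-Leu and 100 nM DAMGO. Run without or with 120 mM NaCl plus 50 μM Gpp(NH)p. Nonspecific binding with 1 μM Dyn A-(1–13)NH2. Filtration over polyethyleneimine-soaked filters; shift expressed as IC50(+)/IC50(–).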

Assay [5] concerns the target T1, Kappa-type opioid receptor. Nature of the assay: Binding affinity towards Opioid receptor kappa 1 using [3H]diprenorphine as radioligand in guinea pig cerebellar membrane in presence of 120 mM NaCl + 50 uM Gpp(NH)p. It is filed as cell membranes, Cerebellum. In a few lines:
as §2

Assay [6] can be described thus: IC50 ratio measured as the IC50(presence of 50 uM of Gpp(NH)p)/IC50 (absence of 50 uM of Gpp(NH)p). In a few lines: as §2
In assay [7] the target is T2, Opioid receptors; mu/kappa/delta (Homo sapiens) (UniProt P41145+P41143+P35372). Nature of the assay: Ki ratio is measured as the Ki values of kappa/mu/delta receptors; 1/480/27900. It is filed as protein assay. In a few lines:
(§3)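 Rat forebrain membranes in 50 mM Tris pH 7.7, incubated 5 h at 4 °C. Final 10 μM bestatin, 30 μM captopril and 50 μM L-leucyl-L-leucine. Nonspecific binding defined with 10 μM levorphanol ([3H]DAMGO) or 10 μM unlabeled DPDPE ([3H]DPDPE). Competition curves fitted by nonlinear regression. IC50 converted to Ki by Cheng–Prusoff with KD 0.314 nM (DAMGO) and 7.63 nM (DPDPE). Ratios use the lowest Ki as denominator.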

Assay [8] has as its target T1, Kappa-type opioid receptor. Nature of the assay: Affinity against Opioid receptor kappa 2 was determined by measuring the inhibition of [3H]bremazocine binding to guinea pig cerebellar membranes. Set-up: species or system Cerebellum, Membrane.
For assay [9], the target named is T1, Kappa-type opioid receptor. Nature of the assay: Affinity against Opioid receptor kappa 3 was determined by measuring the inhibition of [3H]NalBzoH binding to […].
Assay [10] has as its target Mu-type opioid receptor (Rattus norvegicus, UniProt P33535). As to the kind of experiment: Affinity against Opioid receptor mu 1 was determined by measuring the inhibition of [3H]DAMGO binding to rat forebrain membranes. Type of assay: cell membranes, Membrane. In a few lines:
as §1

The target in assay [11] is T1, Kappa-type opioid receptor. Nature of the assay: Affinity against Opioid receptor kappa 1 was determined by measuring the inhibition of [3H]U-69593 binding to guinea pig […].
The target of assay [12] is T1, Kappa-type opioid receptor. Nature of the assay: Affinity against Opioid receptor kappa 1 was determined by measuring the inhibition of [3H]bremazocine binding to guinea pig cerebellar membranes. In a few lines:
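Guinea pig cerebellar membranes with [3H]bremazocine in 20 mM HEPES pH 7.4, 3 h at 4 °C. 100 nM DAMGO and 100 nM bestatin present; nonspecific binding with 10 μM Dyn A-(1–13)NH2. Competition curves fitted by nonlinear regression. Selectivity ratios use the lowest Ki as denominator.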

Assay [13] deals with T2, Opioid receptors; mu/kappa/delta (Homo sapiens). Nature of the assay: Ki ratio is measured as the Ki values of kappa/mu/delta receptors; 1/21/880. It is filed as protein assay. The method in brief: as §3
The target of assay [14] is Kappa-type opioid receptor (Homo sapiens) (UniProt P41145). Nature of the assay: Ki ratio is measured as the Ki values of kappa-1/kappa.2/kappa.3 receptors; 1/150/17. The method in brief:
(§4)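 Hartley guinea pig whole-brain homogenate in 50 mM Tris-HCl pH 7.7 (6.67 mg wet tissue/mL; 5 mM EDTA for NalBzoH). Radioligands ~1 nM: [3H]U69,593 (κ1); [3H]bremazocine plus 100 nM DAMGO, DSLET and U69,593 (κ2); [3H]NalBzoH plus 100 nM U69,593 (κ3). Test peptide 10⁻⁵–10⁻¹¹ M, 1 h at 25 °C, with bacitracin/bestatin/thiorphan. Nonspecific binding: 1 μM U69,593, 10 μM bremazocine or NalBzoH. Filtration; Ki via Cheng–Prusoff.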

For assay [15], the target named is T2, Opioid receptors; mu/kappa/delta (Homo sapiens). Nature of the assay: Ki ratio is measured as the Ki values of kappa/mu/delta receptors; 1/8.8/41. Type of assay: protein assay. The method in brief: as §3
Assay [16] addresses Kappa-type opioid receptor (Homo sapiens) (UniProt P41145). Nature of the assay: Ki ratio is measured as the Ki values of kappa-1/kappa.2/kappa.3 receptors; 1/233/5.3. The method in brief:
as §4

Molecules are shown by their SMILES. A value given as a limit tells only on which side of the number the result lay.

The results in this text go back to ChEMBL document CHEMBL1130124, “Synthesis and opioid activity of [D-Pro10]dynorphin A-(1-11) analogues with N-terminal alkyl substitution” (J Med Chem, 1997).

T1 sequence (P41144 whole entry): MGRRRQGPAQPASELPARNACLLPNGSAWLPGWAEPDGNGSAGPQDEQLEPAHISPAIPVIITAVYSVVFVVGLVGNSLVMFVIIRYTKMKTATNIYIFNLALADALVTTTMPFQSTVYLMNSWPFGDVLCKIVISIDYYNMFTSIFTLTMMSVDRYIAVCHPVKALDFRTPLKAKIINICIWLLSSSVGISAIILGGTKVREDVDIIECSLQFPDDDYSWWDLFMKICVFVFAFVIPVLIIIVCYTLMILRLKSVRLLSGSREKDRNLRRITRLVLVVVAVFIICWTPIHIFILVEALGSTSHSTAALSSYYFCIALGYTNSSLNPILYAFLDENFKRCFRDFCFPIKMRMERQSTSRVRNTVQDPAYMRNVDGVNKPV
Delta-type opioid receptor, sequence (P33533 whole entry): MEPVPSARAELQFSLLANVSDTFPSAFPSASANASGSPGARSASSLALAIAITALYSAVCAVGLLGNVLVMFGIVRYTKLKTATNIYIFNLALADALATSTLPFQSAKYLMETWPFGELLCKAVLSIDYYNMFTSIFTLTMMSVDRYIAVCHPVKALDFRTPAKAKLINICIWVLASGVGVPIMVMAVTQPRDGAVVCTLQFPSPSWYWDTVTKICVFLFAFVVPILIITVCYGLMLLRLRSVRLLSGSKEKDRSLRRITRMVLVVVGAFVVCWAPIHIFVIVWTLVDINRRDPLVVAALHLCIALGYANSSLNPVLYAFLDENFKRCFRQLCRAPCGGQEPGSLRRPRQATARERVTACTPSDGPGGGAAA
T2 sequence (P35372 whole entry, looked up): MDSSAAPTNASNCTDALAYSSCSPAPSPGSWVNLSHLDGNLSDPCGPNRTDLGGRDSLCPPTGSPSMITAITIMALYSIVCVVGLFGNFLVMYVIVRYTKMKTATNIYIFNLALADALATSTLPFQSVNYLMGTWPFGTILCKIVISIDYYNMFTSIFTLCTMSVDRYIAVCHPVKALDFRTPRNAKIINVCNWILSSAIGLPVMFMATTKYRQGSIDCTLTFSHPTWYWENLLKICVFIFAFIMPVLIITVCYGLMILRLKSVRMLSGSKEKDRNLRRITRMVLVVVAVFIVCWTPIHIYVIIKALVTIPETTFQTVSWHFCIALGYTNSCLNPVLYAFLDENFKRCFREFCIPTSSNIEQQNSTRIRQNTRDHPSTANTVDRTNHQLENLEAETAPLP
T2 sequence (P41143 whole entry, looked up): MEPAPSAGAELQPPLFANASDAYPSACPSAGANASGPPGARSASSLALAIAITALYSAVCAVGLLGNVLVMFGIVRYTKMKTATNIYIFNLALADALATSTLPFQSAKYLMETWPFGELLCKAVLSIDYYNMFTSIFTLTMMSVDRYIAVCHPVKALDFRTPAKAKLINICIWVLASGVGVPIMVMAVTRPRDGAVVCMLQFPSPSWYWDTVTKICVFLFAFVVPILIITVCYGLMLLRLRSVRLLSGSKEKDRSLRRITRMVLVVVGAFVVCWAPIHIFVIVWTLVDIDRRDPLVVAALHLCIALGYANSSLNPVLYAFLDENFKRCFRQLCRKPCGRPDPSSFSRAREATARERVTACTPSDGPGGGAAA
T2 sequence (P41145 whole entry, looked up): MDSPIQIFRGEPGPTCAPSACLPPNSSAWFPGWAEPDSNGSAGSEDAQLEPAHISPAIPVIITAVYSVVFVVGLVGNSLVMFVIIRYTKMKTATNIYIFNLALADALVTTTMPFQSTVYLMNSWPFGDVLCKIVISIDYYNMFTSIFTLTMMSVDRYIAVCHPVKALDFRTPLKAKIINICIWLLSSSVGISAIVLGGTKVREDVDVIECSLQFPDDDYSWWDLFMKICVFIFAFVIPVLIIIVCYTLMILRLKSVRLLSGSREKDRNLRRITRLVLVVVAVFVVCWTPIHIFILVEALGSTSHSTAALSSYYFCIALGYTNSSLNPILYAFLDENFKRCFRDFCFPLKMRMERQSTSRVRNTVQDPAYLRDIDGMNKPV
Kappa-type opioid receptor (Homo sapiens), sequence (P41145 whole entry): as the sequence (P41145 whole entry, looked up) above
Mu-type opioid receptor, sequence (P33535 whole entry): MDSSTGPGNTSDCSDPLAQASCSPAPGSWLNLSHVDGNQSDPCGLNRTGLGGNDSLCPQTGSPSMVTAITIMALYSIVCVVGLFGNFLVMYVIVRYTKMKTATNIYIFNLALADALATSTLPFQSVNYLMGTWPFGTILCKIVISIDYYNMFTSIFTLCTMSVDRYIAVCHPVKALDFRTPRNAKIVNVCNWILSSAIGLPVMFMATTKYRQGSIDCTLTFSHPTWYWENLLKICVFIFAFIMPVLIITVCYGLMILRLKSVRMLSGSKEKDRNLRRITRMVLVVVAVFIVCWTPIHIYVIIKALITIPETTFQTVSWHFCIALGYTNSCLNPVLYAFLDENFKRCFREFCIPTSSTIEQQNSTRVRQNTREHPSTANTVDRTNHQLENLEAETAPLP

What is called IC50 is the point on the concentration scale where inhibition reaches its midpoint. Broadly, the Ki is a measure of affinity in units of concentration, obtained from inhibition or displacement. A high value points to weaker binding. For the molecule `CC[C@H](C)[C@H](NC(=O)[C@H](CCCN=C(N)N)NC(=O)[C@H](CCCN=C(N)N)NC(=O)[C@H](CC(C)C)NC(=O)[C@H](Cc1ccccc1)NC(=O)CNC(=O)CNC(=O)[C@H](Cc1ccc(O)cc1)NCC1CC1)C(=O)N[C@@H](CCCN=C(N)N)C(=O)N1CCCC1C(=O)N[C@@H](CCCCN)C(=O)O` (stereo in doubt), the IC50 in [1] stood at 2.16 nM; in [4], 0.41 nM; in assay [5], 27.1 nM. Moreover, in assay [2], the Kb was 50.1 nM. In assay [3], this molecule came in with an inhibition constant Ki of 558 nM. In addition, the Ratio in assay [6] was found to be 66.9. Besides, the Ki ratio entry in assay [7] is reported as “kappa/delta/mu”.

Consider `C=CCN[C@@H](Cc1ccc(O)cc1)C(=O)NCC(=O)NCC(=O)N[C@@H](Cc1ccccc1)C(=O)N[C@@H](CC(C)C)C(=O)N[C@@H](CCCN=C(N)N)C(=O)N[C@@H](CCCN=C(N)N)C(=O)N[C@H](C(=O)N[C@@H](CCCN=C(N)N)C(=O)N1CCCC1C(=O)N[C@@H](CCCCN)C(=O)O)[C@@H](C)CC` (stereo in doubt), for which, in assay [2], the Kb is 25.1 nM.

On to `CC[C@H](C)[C@H](NC(=O)[C@H](CCCN=C(N)N)NC(=O)[C@H](CCCN=C(N)N)NC(=O)[C@H](CC(C)C)NC(=O)[C@H](Cc1ccccc1)NC(=O)CNC(=O)CNC(=O)[C@H](Cc1ccc(O)cc1)N(Cc1ccccc1)Cc1ccccc1)C(=O)N[C@@H](CCCN=C(N)N)C(=O)N1CCCC1C(=O)N[C@@H](CCCCN)C(=O)O` (stereo in doubt) [listing 1 of 3 here], for which, in assay [6], the Ratio came out at 9.05.

On to `CC[C@H](C)[C@H](NC(=O)[C@H](CCCN=C(N)N)NC(=O)[C@H](CCCN=C(N)N)NC(=O)[C@H](CC(C)C)NC(=O)[C@H](Cc1ccccc1)NC(=O)CNC(=O)CNC(=O)[C@H](Cc1ccc(O)cc1)N(CC1CC1)CC1CC1)C(=O)N[C@@H](CCCN=C(N)N)C(=O)N1CCCC1C(=O)N[C@@H](CCCCN)C(=O)O` (stereo in doubt), for which the IC50 in assay [1] is greater than 100000 nM; in assay [8], 388 nM; in assay [4] it was 3.31 nM; in [5], 29.1 nM. In addition, the Kb in [2] is 50.1 nM. The Ki was 166 nM in [3]; 44.4 nM in assay [9]; 3.9 nM in [10]; 2.61 nM in assay [11]; 0.19 nM in assay [12]. The Ratio in [6] came out at 8.79. Moreover, the Ki ratio result in assay [13] and in [14] was “kappa/mu/delta” each time.

Consider `CC[C@H](C)[C@H](NC(=O)[C@H](CCCN=C(N)N)NC(=O)[C@H](CCCN=C(N)N)NC(=O)[C@H](CC(C)C)NC(=O)[C@H](Cc1ccccc1)NC(=O)CNC(=O)CNC(=O)[C@H](Cc1ccc(O)cc1)N(Cc1ccccc1)Cc1ccccc1)C(=O)N[C@@H](CCCN=C(N)N)C(=O)N1CCCC1C(=O)N[C@@H](CCCCN)C(=O)O` (stereo in doubt) [listing 2 of 3 here], for which the Ki in [3] was 2770 nM; in assay [10], 128 nM; in [12], 3.66 nM. Moreover, the IC50 came out at 43.2 nM in [4] and 391 nM in assay [5].

Consider `CC[C@H](C)[C@H](NC(=O)[C@H](CCCN=C(N)N)NC(=O)[C@H](CCCN=C(N)N)NC(=O)[C@H](CC(C)C)NC(=O)[C@H](Cc1ccccc1)NC(=O)CNC(=O)CNC(=O)[C@H](Cc1ccc(O)cc1)N(Cc1ccccc1)Cc1ccccc1)C(=O)N[C@@H](CCCN=C(N)N)C(=O)N1CCCC1C(=O)N[C@@H](CCCCN)C(=O)O` (stereo in doubt) [listing 3 of 3 here], for which, in assay [1], the concentration for half-maximal inhibition (IC50) was 228 nM.

Consider `CC[C@H](C)[C@H](NC(=O)[C@H](CCCN=C(N)N)NC(=O)[C@H](CCCN=C(N)N)NC(=O)[C@H](CC(C)C)NC(=O)[C@H](Cc1ccccc1)NC(=O)CNC(=O)CNC(=O)[C@@H](N)Cc1ccc(O)cc1)C(=O)N[C@@H](CCCN=C(N)N)C(=O)N1CCC[C@@H]1C(=O)N[C@@H](CCCCN)C(=O)O`, for which the Kb in assay [2] is 63.1 nM.

Turning to `C=CCN(CC=C)[C@@H](Cc1ccc(O)cc1)C(=O)NCC(=O)NCC(=O)N[C@@H](Cc1ccccc1)C(=O)N[C@@H](CC(C)C)C(=O)N[C@@H](CCCN=C(N)N)C(=O)N[C@@H](CCCN=C(N)N)C(=O)N[C@H](C(=O)N[C@@H](CCCN=C(N)N)C(=O)N1CCCC1C(=O)N[C@@H](CCCCN)C(=O)O)[C@@H](C)CC` (stereo in doubt), the IC50 was greater than 3000 nM in [1], 4970 nM in assay [8], 21.3 nM in [4] and 64.6 nM in assay [5]. In addition, the Ki in [3] was 149 nM; in [9] it was 113 nM; in assay [11] it was 21.3 nM. Moreover, the Ratio in assay [6] was 3.03. The values for the Ki ratio entry in assay [15] and in [16] were “kappa/mu/delta” and “kappa/delta/mu”, respectively.
